Results from ChEMBL document CHEMBL4715754, “Slowing down fat digestion and absorption by an oxadiazolone inhibitor targeting selectively gastric lipolysis” (2016).

Experiments:
[1] = molecular target: T1, Pancreatic lipase-related protein 2 (Cavia porcellus) (UniProt P81139); assay: Inhibition of recombinant guinea pig PL-RP2 expressed in Aspergillus oryzae preincubated for 1 hr at 25 degreeC
T1 sequence (whole entry): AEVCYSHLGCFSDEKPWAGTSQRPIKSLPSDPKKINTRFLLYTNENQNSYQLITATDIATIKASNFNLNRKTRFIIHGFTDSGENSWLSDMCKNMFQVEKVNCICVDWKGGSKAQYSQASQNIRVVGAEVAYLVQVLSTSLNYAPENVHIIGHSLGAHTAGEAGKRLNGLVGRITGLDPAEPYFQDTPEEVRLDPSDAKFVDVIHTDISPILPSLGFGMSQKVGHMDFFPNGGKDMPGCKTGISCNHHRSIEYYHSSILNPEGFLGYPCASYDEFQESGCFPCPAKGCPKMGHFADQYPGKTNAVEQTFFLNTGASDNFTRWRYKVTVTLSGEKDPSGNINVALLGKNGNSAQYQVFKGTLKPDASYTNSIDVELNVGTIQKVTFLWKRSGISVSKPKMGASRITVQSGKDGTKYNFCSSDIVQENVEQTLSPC

[2] = species: Homo sapiens; assay: Inhibition of human pancreatic carboxylesterase preincubated for 1 hr at 25 degreeC
[3] = tested on: Rattus norvegicus; assay: Inhibition of lipolysis in mesenteric lymph duct-cannulated Wistar rat model assessed as Tmax for maximum fatty acid concentration at 5.3 mg/kg supplemented with olive oil emulsion and measured after 24 hrs (reference value: 6 hrs); format: functional, organism-based
Method in brief: (§1)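 Male Wistar rats (8 weeks, 300-350 g), fat-free diet 24 h, mesenteric lymph duct cannulated under ketamine/xylazine. Given 0.8 mL olive oil emulsion (530 mg fatty acids) premixed with inhibitor at 5.3 mg/kg by mouth, then 0.5 mL water. Lymph collected over 24 h; total fatty acids by GC-FID of methyl esters. 7 rats per group; one-way ANOVA with Fisher's test.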

[4] = species: Homo sapiens; assay: Inhibition of human pancreatic carboxylesterase assessed as residual activity by measuring half-inactivation time at 4:1 molar excess compound concentration preincubated for 1 hr at 25 degreeC
Method in brief: (§2)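 Enzyme pre-incubated with inhibitor (DMSO stock) at fixed molar excess for 1 h at 25 °C without substrate: hCEH x_I=4 (1 mM NaTDC assay), RLL and DGL x_I=20 with 4 mM NaTDC, GPLRP2 x_I=2 with 2 mM NaTDC. Residual activity sampled at intervals by pH-stat on tributyrin emulsion at 37 °C; t1/2 taken at 50% residual activity. DMSO-only controls; at least triplicate.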

[5] = molecular target: T1, Pancreatic lipase-related protein 2 (Cavia porcellus); assay: Inhibition of recombinant guinea pig PL-RP2 expressed in Aspergillus oryzae assessed as residual activity by measuring half-inactivation time at 2:1 molar excess compound concentration preincubated for 1 hr at 25 degreeC; method in brief: as §2
[6] = molecular target: T2, Gastric triacylglycerol lipase (Rattus norvegicus) (UniProt P04634); assay: Inhibition of rat lingual lipase assessed as residual activity by measuring half-inactivation time at 20:1 molar excess compound concentration preincubated for 1 hr at 25 degreeC; method in brief: as §2
T2 sequence (whole entry): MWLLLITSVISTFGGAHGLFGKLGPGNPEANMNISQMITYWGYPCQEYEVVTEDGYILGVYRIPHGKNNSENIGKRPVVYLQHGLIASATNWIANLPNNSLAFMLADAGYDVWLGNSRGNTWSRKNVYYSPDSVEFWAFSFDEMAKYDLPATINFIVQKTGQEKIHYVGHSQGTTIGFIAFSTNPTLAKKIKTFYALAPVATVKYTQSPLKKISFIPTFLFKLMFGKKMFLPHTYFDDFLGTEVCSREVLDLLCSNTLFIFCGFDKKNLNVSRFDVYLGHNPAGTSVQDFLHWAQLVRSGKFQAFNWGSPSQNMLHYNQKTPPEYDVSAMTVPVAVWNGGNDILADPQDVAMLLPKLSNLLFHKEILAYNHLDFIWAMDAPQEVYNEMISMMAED

[7] = molecular target: T3, Pancreatic triacylglycerol lipase (Sus scrofa) (UniProt P00591); assay: Inhibition of porcine pancreatic lipase preincubated for 30 mins at 25 degreeC
T3 sequence (whole entry): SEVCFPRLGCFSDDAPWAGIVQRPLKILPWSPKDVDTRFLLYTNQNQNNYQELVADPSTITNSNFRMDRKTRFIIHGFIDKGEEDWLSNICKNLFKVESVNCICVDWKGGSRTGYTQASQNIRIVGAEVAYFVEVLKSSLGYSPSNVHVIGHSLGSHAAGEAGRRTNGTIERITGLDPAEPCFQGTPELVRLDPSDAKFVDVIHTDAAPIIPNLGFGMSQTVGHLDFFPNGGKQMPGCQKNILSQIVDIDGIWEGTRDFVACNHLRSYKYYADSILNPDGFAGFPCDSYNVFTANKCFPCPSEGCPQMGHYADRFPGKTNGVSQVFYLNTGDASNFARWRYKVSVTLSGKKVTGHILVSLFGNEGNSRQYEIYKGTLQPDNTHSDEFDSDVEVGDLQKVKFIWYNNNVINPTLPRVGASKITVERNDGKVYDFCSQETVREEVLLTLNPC
Method in brief: (§3)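 Pancreatic lipase from human pancreatic juice (54 µg/mL HPL stock) or porcine pancreatic extract (32 µg/mL PPL stock) was held in 10 mM MES pH 7.0, 150 mM NaCl. It was pre-incubated with inhibitor from DMSO stock for 30 min at 25 °C with 4 mM NaTDC at varied molar excess. Residual activity was read by pH-stat on tributyrin at 37 °C, pH 8.0, with 2 mM CaCl₂ and 4 mM NaTDC. x_I50 was taken from residual activity; DMSO-only controls were run.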

[8] = molecular target: T4, Pancreatic triacylglycerol lipase (Homo sapiens) (UniProt P16233); assay: Inhibition of human pancreatic lipase preincubated for 30 mins at 25 degreeC; method in brief: as §3
T4 sequence (whole entry): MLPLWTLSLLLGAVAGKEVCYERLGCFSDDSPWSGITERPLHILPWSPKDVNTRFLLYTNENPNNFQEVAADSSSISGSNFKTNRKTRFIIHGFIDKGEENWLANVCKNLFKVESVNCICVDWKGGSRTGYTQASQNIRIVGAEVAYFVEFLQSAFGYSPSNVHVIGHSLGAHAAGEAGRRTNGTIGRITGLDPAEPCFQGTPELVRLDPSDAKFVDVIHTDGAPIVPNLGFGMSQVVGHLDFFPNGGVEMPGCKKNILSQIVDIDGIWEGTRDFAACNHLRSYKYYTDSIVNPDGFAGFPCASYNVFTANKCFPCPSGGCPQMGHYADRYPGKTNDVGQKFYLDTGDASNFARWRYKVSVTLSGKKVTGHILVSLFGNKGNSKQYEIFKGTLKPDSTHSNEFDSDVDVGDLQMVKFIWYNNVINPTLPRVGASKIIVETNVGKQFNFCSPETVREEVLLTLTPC

[9] = molecular target: T3, Pancreatic triacylglycerol lipase (Sus scrofa); assay: Inhibition of porcine pancreatic lipase at 400:1 molar excess compound concentration preincubated for 30 mins at 25 degreeC relative to control; method in brief: as §3
[10] = molecular target: T2, Gastric triacylglycerol lipase (Rattus norvegicus); assay: Inhibition of rat lingual lipase preincubated for 1 hr at 25 degreeC; method in brief: as §2
[11] = tested on: Rattus norvegicus; assay: Inhibition of lipolysis in mesenteric lymph duct-cannulated Wistar rat model assessed as decrease in intestinal lipid absorption at 5.3 mg/kg supplemented with olive oil emulsion and measured after 24 hrs relative to control; format: functional; design: scale not given: the % may be the effect or the level left; method in brief: as §1
[12] = tested on: Rattus norvegicus; assay: Inhibition of lipolysis in mesenteric lymph duct-cannulated Wistar rat model assessed as decrease in intestinal lipid absorption at 5.3 mg/kg supplemented with olive oil emulsion and measured after 6 hrs relative to control; format: functional; design: scale not given: the % may be the effect or the level left; method in brief: as §1

| Compound | XI50 [1] [molar excess] | XI50 [2] [molar excess] | Tmax [3] [h] | T1/2 [4] [s] | T1/2 [5] [s] | T1/2 [6] [s] | XI50 [7] [molar excess] | XI50 [8] [molar excess] | inhibition [9] [%] | XI50 [10] [molar excess] | Activity [11] [%] | Activity [12] [%] |
| --- | --- | --- | --- | --- | --- | --- | --- | --- | --- | --- | --- | --- |
| O=c1oc(OCCOCc2ccccc2)nn1-c1cccc(Oc2ccccc2)c1 | 0.64 | 1.42 | 5 | 78.6 | 31.2 | 297 | > 400 | > 400 | 13.2 | 1.43 | -24 | -9.1 |
| CCCCCCCCCCC[C@@H](C[C@@H]1OC(=O)[C@H]1CCCCCC)OC(=O)[C@@H](CC(C)C)NC=O | 0.53 | 0.78 | 6 | 31.2 | 24 | 23.4 | 1.35 | 11.1 | 93.1 | 0.7 | -70.9 | -37.4 |
